Values after ≈ are worked out from the molar mass of the structure shown. Active and inactive are the calls of the source. The rule behind the calls is not given here.
Legend:
Human alphaherpesvirus 1 [1] = assay: Antiviral activity against HHV1 CDC Atlanta infected in African green monkey Vero cells assessed as reduction of viral titer at maximal non-toxic concentration after 48 hrs by crystal violet staining assay relative to control; assay type: functional
Outline: (§1)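 End-point titration on Vero monolayers (2.0 × 10^4 cells/well, ≥80% confluent) with 10 TCID50 virus. Virus–compound mixtures (6.25–50 μg/mL) in DMEM/2% FBS with CMC (1% for HHV-1, 0.5% for HHV-2) were held 15 min at room temperature. Incubation was 48 h (HHV-1) or 72 h (HHV-2) at 37 °C, then formaldehyde/crystal violet staining and plaque counting. Read-out is the viral titer reduction factor. Two experiments in quadruplicate.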

Human alphaherpesvirus 1 [2] = assay: Antiviral activity against HHV-1 CDC Atlanta infected in African green monkey Vero cells assessed as maximal non toxic concentration causing reduction of viral titer after 48 hrs by crystal violet staining assay; assay type: functional; outline: as §1
Human alphaherpesvirus 2 [3] = assay: Antiviral activity against HHV-2 VR-734-G infected in African green monkey Vero cells assessed as reduction of viral titer at maximal non-toxic concentration after 72 hrs by crystal violet staining assay relative to control; assay type: functional; outline: as §1
Human alphaherpesvirus 2 [4] = assay: Antiviral activity against HHV-2 VR-734-G infected in African green monkey Vero cells assessed as maximal non toxic concentration causing reduction of viral titer after 72 hrs by crystal violet staining assay; assay type: functional; outline: as §1
dengue virus type 2 [5] = assay: Antiviral activity against DENV-2 New guinea infected in African green monkey Vero cells assessed as inhibition of virus-induced cytopathic effect after 3 days by crystal violet staining based inverted microscopic analysis relative to control; assay type: functional, organism-based
HeLa [6] = assay: Cytotoxicity against human HeLa cells assessed as cell growth inhibition after 48 hrs by MTT assay; assay type: functional, cell-based
Outline: (§2)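 MTT assay. Vero and HeLa cells plated at 2.0 × 10^4/well and preincubated 24 h; Jurkat and U937 plated at 3.0 × 10^4/well. Compounds were applied 48 h at 37 °C, 5% CO2, with 0.05% DMSO. Absorbance read at 570 nm and IC50 taken by linear regression. Values are the geometric mean of two experiments in quadruplicate.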

HeLa [7] = assay: Selectivity index, ratio of IC50 for African green monkey Vero cells to IC50 for human HeLa cells; assay type: functional
Outline: (§3)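 SI calculated as Vero IC50 divided by HeLa, Jurkat or U937 IC50, all from the 48 h MTT assay.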

Jurkat [8] = assay: Cytotoxicity against human Jurkat cells assessed as cell growth inhibition after 48 hrs by MTT assay; assay type: functional, cell-based; outline: as §2
Jurkat [9] = assay: Selectivity index, ratio of IC50 for African green monkey Vero cells to IC50 for human Jurkat cells; assay type: functional; outline: as §3
[10] = Cytotoxicity against human U937 cells assessed as cell growth inhibition after 48 hrs by MTT assay; assay type: functional, cell-based; details: U-937, 48 h; outline: as §2
Vero [11] = assay: Selectivity index, ratio of IC50 for African green monkey Vero cells to IC50 for human U937 cells; assay type: functional; outline: as §3
Vero [12] = assay: Cytotoxicity against African green monkey Vero cells assessed as cell growth inhibition after 48 hrs by MTT assay; assay type: cell-based; details: Chlorocebus sabaeus; outline: as §2
Vero [13] = assay: Cytotoxicity against African green monkey Vero cells assessed as inhibition of cell proliferation after 72 hrs; assay type: cell-based; details: Chlorocebus sabaeus
Vero [14] = assay: Cytotoxicity against African green monkey Vero cells assessed as inhibition of cell proliferation after 8 days; assay type: cell-based; details: Chlorocebus sabaeus, 192 h
Human alphaherpesvirus 1 [15] = assay: Antiviral activity against HHV-1 CDC Atlanta infected in African green monkey Vero cells assessed as reduction in plaque formation administered simultaneously with virus for 1 hr measured after 72 hrs by crystal violet staining technique; assay type: functional, organism-based
Outline: (§4)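 Plaque reduction on Vero monolayers (2.5 × 10^4 cells/well) infected with 100 PFU/well. Pre-infection arm: virus–compound mixture added for 1 h at 37 °C, PBS wash, then CMC overlay. Post-infection arm: virus adsorbed 1 h, washed, then compound given in CMC. CMC was 1% for HHV-1, 0.75% for HHV-2 and 2% for DENV-2. Plates ran 72 h (HHV) or 8 days (DENV-2) before crystal violet staining. EC50 came from linear regression over ≥4 dilutions in quadruplicate.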

Human alphaherpesvirus 2 [16] = assay: Antiviral activity against HHV-2 VR-734-G infected in African green monkey Vero cells assessed as reduction in plaque formation administered simultaneously with virus for 1 hr measured after 72 hrs by crystal violet staining technique; assay type: functional, organism-based; outline: as §4
dengue virus type 2 [17] = assay: Antiviral activity against DENV-2 New guinea infected in African green monkey Vero cells assessed as reduction in plaque formation administered simultaneously with virus for 1 hr measured after 8 days by crystal violet staining technique; assay type: functional, organism-based; outline: as §4
Human alphaherpesvirus 1 [18] = assay: Antiviral activity against HHV-1 CDC Atlanta infected in African green monkey Vero cells assessed as reduction in plaque formation administered post viral infection after 72 hrs by crystal violet staining technique; assay type: functional, organism-based; outline: as §4
Human alphaherpesvirus 2 [19] = assay: Antiviral activity against HHV-2 VR-734-G infected in African green monkey Vero cells assessed as reduction in plaque formation administered post viral infection after 72 hrs by crystal violet staining technique; assay type: functional, organism-based; details: Human alphaherpesvirus 2, VR-734-G; outline: as §4
dengue virus type 2 [20] = assay: Antiviral activity against DENV-2 New guinea infected in African green monkey Vero cells assessed as reduction in plaque formation administered post viral infection after 8 days by crystal violet staining technique; assay type: functional, organism-based; details: 192 h; outline: as §4
[21] = Selectivity index, ratio of IC50 for African green monkey vero cells to EC50 for HHV-1 compound administered post viral infection
Outline: (§5)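 Antiviral SI calculated as Vero IC50 divided by the post-infection plaque-reduction EC50 for each virus on Vero cells.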

[22] = Selectivity index, ratio of IC50 for African green monkey vero cells to EC50 for HHV-2 compound administered post viral infection; outline: as §5
[23] = Selectivity index, ratio of IC50 for African green monkey vero cells to EC50 for DENV-2 compound administered post viral infection; outline: as §5
Human alphaherpesvirus 2 [24] = assay: Antiviral activity against HHV-2 VR-734-G infected in African green monkey Vero cells assessed as viral plaque size reduction at 20.8 uM after 72 hrs by crystal violet staining based inverted microscopic analysis relative to control; assay type: functional; parameters: scale not given: the % may be the effect or the level left
Outline: (§6)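 Vero cells (2.5 × 10^4/well) infected with 100 PFU/well, with compound in CMC added 2 h after infection. Incubation was 72 h for HHV strains and 8 days for DENV-2, then formaldehyde/crystal violet staining. Twenty plaques per concentration per well were imaged and their areas […] measured against mock-treated controls. Two experiments in duplicate.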

Trichophyton rubrum = assay: Antifungal activity against Trichophyton rubrum ATCC 28188 assessed as microbial growth inhibition after 6 days by microdilution assay; assay type: functional; details: ATCC 28188, 144 h
Outline: (§7)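 Broth microdilution under CLSI M38-A with modifications, in duplicate, at final compound concentrations of 50–3.125 μg/mL. […] Values are the geometric mean of duplicate tests in three assays. Assay DMSO was 0.05%.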

[25] = tested on: Trichophyton mentagrophytes; assay: Antifungal activity against Trichophyton mentagrophytes ATCC 24198 assessed as microbial growth inhibition after 6 days by microdilution assay; assay type: functional; details: ATCC 24198, 144 h; outline: as §7
Fusarium oxysporum = assay: Antifungal activity against Fusarium oxysporum ATCC 48112 assessed as microbial growth inhibition after 48 hrs by microdilution assay; assay type: functional, organism-based; outline: as §7
Aspergillus fumigatus = assay: Antifungal activity against Aspergillus fumigatus ATCC 204305 assessed as microbial growth inhibition by microdilution assay; assay type: functional, organism-based; outline: as §7
Aspergillus flavus = assay: Antifungal activity against Aspergillus flavus ATCC 204304 assessed as microbial growth inhibition by microdilution assay; assay type: functional, organism-based; outline: as §7
Aspergillus terreus = assay: Antifungal activity against Aspergillus terreus CDC 317 assessed as microbial growth inhibition by microdilution assay; assay type: functional, organism-based; outline: as §7
Candida albicans = assay: Antifungal activity against Candida albicans […] assessed as microbial growth inhibition after 24 hrs by microdilution assay; assay type: functional, organism-based
Outline: (§8)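 Yeast microdilution by the AFST-EUCAST method at an inoculum of 1–5 × 10^5 CFU/mL, final compound concentrations 50–3.125 μg/mL, in duplicate. MIC is the lowest concentration giving 90% growth reduction after 24 h at 35 °C. Untreated inoculum served as negative control. Values are the geometric mean of duplicate tests in three assays.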

Candida parapsilosis = assay: Antifungal activity against Candida parapsilosis ATCC 22019 assessed as microbial growth inhibition after 24 hrs by microdilution assay; assay type: functional, organism-based; outline: as §8
Candida tropicalis = assay: Antifungal activity against Candida tropicalis ATCC 200956 assessed as microbial growth inhibition after 24 hrs by microdilution assay; assay type: functional, organism-based; outline: as §8
dengue virus type 2 [26] = assay: Antiviral activity against DENV-2 New guinea infected in African green monkey Vero cells assessed as maximal non toxic concentration causing inhibition of virus-induced cytopathic effect after 3 days by crystal violet staining based inverted microscopic analysis; assay type: functional
Human alphaherpesvirus 1 [27] = assay: Antiviral activity against HHV-1 CDC Atlanta infected in African green monkey Vero cells assessed as viral plaque size reduction at 29 uM after 72 hrs by crystal violet staining based inverted microscopic analysis relative to control; assay type: functional; parameters: scale not given: the % may be the effect or the level left; outline: as §6
dengue virus type 2 [28] = assay: Antiviral activity against DENV-2 New guinea infected in African green monkey Vero cells assessed as viral plaque size reduction at 3.6 uM after 8 days by crystal violet staining based inverted microscopic analysis relative to control; assay type: functional; parameters: scale not given: the % may be the effect or the level left; outline: as §6
Human alphaherpesvirus 1 [29] = assay: Antiviral activity against acyclovir-resistant HHV-1 29R infected in African green monkey Vero cells assessed as viral plaque size reduction at 29 uM after 72 hrs by crystal violet staining based inverted microscopic analysis relative to control; assay type: functional; parameters: scale not given: the % may be the effect or the level left; outline: as §6

| Structure (SMILES) | fold change (FC) (Human alphaherpesvirus 1 [1]) | MNTD (Human alphaherpesvirus 1 [2]) | fold change (FC) (Human alphaherpesvirus 2 [3]) | MNTD (Human alphaherpesvirus 2 [4]) [µM] | Activity (dengue virus type 2 [5]) | IC50 (HeLa [6]) [µM] | IC50 (Jurkat [8]) [µM] | IC50 [10] [µM] | IC50 (Vero [13]) [µM] | IC50 (Vero [14]) [µM] | EC50 (Human alphaherpesvirus 1 [15]) | EC50 (Human alphaherpesvirus 2 [16]) | EC50 (dengue virus type 2 [17]) | EC50 (Human alphaherpesvirus 2 [19]) [µM] | EC50 (dengue virus type 2 [20]) [µM] | Ratio IC50/EC50 [22] | Ratio IC50/EC50 [23] | Activity (Fusarium oxysporum) | Activity (Aspergillus fumigatus) | Activity (Aspergillus flavus) | also measured |
| --- | --- | --- | --- | --- | --- | --- | --- | --- | --- | --- | --- | --- | --- | --- | --- | --- | --- | --- | --- | --- | --- |
| CC(C)c1cc2c(cc1O)[C@@]1(C)CCC[C@@](C)(C=O)[C@@H]1CC2 [18-OXOFERRUGINOL] | inactive | inactive | 1000 | 41.7 | Active | 60 | 21.6 | 33.2 | 97.8 | 52.2 | Not Active | Not Active | Not Active | 16.6 | 5 | 5.9 | 10.4 | inactive | inactive | inactive | Ratio IC50 (HeLa [7]): 1.5; Ratio IC50 (Jurkat [9]): 4.2; Ratio IC50 (Vero [11]): 2.7; IC50 (Vero [12]): 90.8 µM; EC50 (Human alphaherpesvirus 1 [18]; Human alphaherpesvirus 1, CDC Atlanta, Vero, 72 h, read-out: EC50): 19.6 µM; Ratio IC50/EC50 [21]: 4.9; Activity (Human alphaherpesvirus 2 [24]): 68.2%; MIC80 (Trichophyton rubrum): 41.7 µM (≈ 12.5 µg/mL); MIC80 [25]: 83.3 µM (≈ 25 µg/mL); Activity (Aspergillus terreus): inactive; Activity (Candida albicans): inactive; Activity (Candida parapsilosis): inactive; Activity (Candida tropicalis): inactive |
| NC(=O)c1ncn([C@@H]2O[C@H](CO)[C@@H](O)[C@H]2O)n1 [RIBAVIRIN] | – | – | – | – | Active | – | – | – | – | – | – | – | – | – | 13.5 | – | – | – | – | – | MNTD (dengue virus type 2 [26]): 123 µM |
| CC(C)c1cc2c(cc1O)[C@@]1(C)CCC[C@@](C)(CN3C(=O)c4ccccc4C3=O)[C@@H]1CC2 | 100 | 14.5 µM | 1000 | 29 | Active | > 50 | > 50 | > 50 | 191 | 80.8 | Not Active | Not Active | Not Active | 19.2 | 1.4 | 10 | 57.7 | inactive | inactive | inactive | EC50 (Human alphaherpesvirus 1 [18]; vero): Not Active; Activity (Human alphaherpesvirus 1 [27]): 93.7%; Activity (dengue virus type 2 [28]): 77.9%; Activity (Human alphaherpesvirus 1 [29]): 87.1%; Activity (Aspergillus terreus): inactive; Activity (Candida albicans): inactive; Activity (Candida parapsilosis): inactive; Activity (Candida tropicalis): inactive |
